These results are taken from article PMC4068216 (ACS Chemical Biology, 2014).

Series [1] has as its system LAT1. The note with it: only tested on LAT1 and LAT2; cited from earlier work.
In series [2] the test system is HT-29 colorectal adenocarcinoma cell. To be noted: in vitro and in vivo; cited from earlier work.
Series [3] has as its system LNCaP cells. The series can be described thus: BrdU incorporation assay in LNCaP cells. The class given is cell-based, human. The note with it: BCH 10 mM, ESK242 and ESK246 50 μM, 22 h then BrdU 2 h. The method in brief:
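LNCaP cells (2 × 10^5 per 6-well) adhered overnight, were serum-starved, then exposed to test compound, DMSO vehicle or BCH for 22 h. BrdU (150 μg/mL) was added for a further 2 h. Cells were detached, fixed and stained with APC anti-BrdU (1:50) and 7-AAD, then analysed by flow cytometry. Three separate experiments; one-way ANOVA.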
(Incorporation of labelled thymidine or its analogues reports DNA synthesis.)

Series [4] addresses T1, LAT3 (Homo sapiens, UniProt O75387).
T1 sequence (O75387 1-559): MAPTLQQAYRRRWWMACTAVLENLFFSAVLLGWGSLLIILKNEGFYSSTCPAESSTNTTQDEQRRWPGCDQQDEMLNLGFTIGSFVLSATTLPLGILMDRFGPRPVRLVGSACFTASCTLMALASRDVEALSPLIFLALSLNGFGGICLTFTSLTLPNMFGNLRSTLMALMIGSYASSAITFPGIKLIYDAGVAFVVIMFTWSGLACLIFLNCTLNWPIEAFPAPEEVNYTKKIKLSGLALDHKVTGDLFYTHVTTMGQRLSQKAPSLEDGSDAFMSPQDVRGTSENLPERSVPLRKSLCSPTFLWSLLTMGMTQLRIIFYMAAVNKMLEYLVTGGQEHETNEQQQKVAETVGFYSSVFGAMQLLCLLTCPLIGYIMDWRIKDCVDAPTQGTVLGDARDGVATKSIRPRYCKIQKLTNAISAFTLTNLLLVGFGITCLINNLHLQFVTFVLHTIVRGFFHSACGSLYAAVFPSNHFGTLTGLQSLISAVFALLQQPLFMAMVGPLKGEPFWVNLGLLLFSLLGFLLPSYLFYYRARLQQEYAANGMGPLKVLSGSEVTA
The series can be described thus: [3H]-L-leucine uptake assay in LNCaP cells. The class given is cell-based. The essentials:
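Dose–response: LNCaP cells (3 × 10^4/well) took up 0.3 μCi [3H]-L-leucine (200 nM) in leucine-free RPMI with 10% dialysed FBS for 15 min at 37 °C. Screen: 10^4 cells/well in HBSS with 10% dialysed FBS and 50 mM L-glutamine, added onto preloaded fractions, n = 1 per fraction. Controls were 0.5% DMSO and 10 mM BCH. Cells were filter-harvested for scintillation counting.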

Substrate in series [5]: CC(C)C[C@H](N)C(=O)O
The series can be described thus: [3H]-L-leucine uptake in Xenopus laevis oocytes expressing LAT3. To be noted: other: no inhibitor, pH 7.5. Format: cell-based, human.

With `Nc1cc(COc2c(Cl)cc(C[C@H](N)C(=O)O)cc2Cl)c2oc(-c3ccccc3)nc2c1` [JPH203/KYT-0353], the “selectivity, LAT1 versus LAT2” value in series [1] is “selectivity for LAT1-mediated transport”. The HT-29 cell growth result in series [2] is “suppression of HT-29 colorectal adenocarcinoma cell growth in vitro and in vivo”.

For `NC1(C(=O)O)CC2CCC1C2` (stereo not shown) [BCH, 2-aminobicyclo[2.2.1]heptane-2-carboxylic acid], in series [3], the BrdU incorporation amounted to 14.7% and the “BrdU incorporation relative to control” value is reported as 51.6 % of control. For the same molecule, the half-maximal inhibitory concentration (IC50) (in general, the concentration needed to halve the response being measured) in series [4] was 4.06 ± 0.0011 mM. Besides, in series [4] (high-throughput screen, positive control 10 mM, LNCaP cells), the leucine uptake is 30–40 % of control.

B1: LAT3 (Homo sapiens) (protein)
chain: T1 sequence (O75387 1-559)
Take B1: the Km (in general, the concentration of substrate that gives half-maximal velocity) in series [5] was 6.3 ± 0.5 mM.
